We go through two compounds from ChEMBL document CHEMBL4385611, “Difluoromethylene at the γ-Lactam α-Position Improves 11-Deoxy-8-aza-PGE1 Series EP4 Receptor Binding and Activity: 11-Deoxy-10,10-difluoro-8-aza-PGE1 Analog (KMN-159) as a Potent EP4 Agonist” (J Med Chem, 2019).

One may read the Papp A→B as how fast a substance crosses the layer from the apical side. The term Papp B→A denotes the apparent permeability from the basolateral to the apical side of a cell layer.

Each structure is given as a SMILES string. A value given as a limit tells only on which side of the number the result lay.

Data set [1] has as its target Prostaglandin E2 receptor EP2 subtype (Homo sapiens, UniProt P43116). The data set can be described thus: Agonist activity at human EP2 receptor expressed in HEK293T/17 cells assessed as increase in GalphaS-mediated CREB activation at 10 uM measured after 6 to 24 hrs by SEAP reporter gene-based chemiluminescence assay relative to control. In kind it is functional, cell-based.

Data set [2] in a line: Apparent permeability across apical to basolateral side in MDCK-MDR1 cells 120 mins by LC-MS/MS analysis. In kind it is ADME, cell-based, Canis lupus familiaris. As to conditions: dog.
Data set [3] is described as follows: Apparent permeability across basolateral to apical side in MDCK-MDR1 cells 120 mins by LC-MS/MS analysis. As to conditions: dog. Format: ADME, cell-based, Canis lupus familiaris.
Data set [4] is described as follows: Chemical stability in PBS buffer at pH 7.4 assessed as compound recovery at 4 degC under autoclave condition. Format: physicochemical. In a few lines:
(§1)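 Compound solution in PBS, pH 7.4, held at 4 °C, tested as plain aqueous solution and after autoclaving. A separate sample was exposed to Co-60 gamma irradiation. Read-out is percent of compound recovered.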

The nature of data set [5]: Chemical stability of the compound assessed as drug recovery under Co-60 gamma irradiation condition. Format: physicochemical. In a few lines:
as §1

Sequence of Prostaglandin E2 receptor EP2 subtype (P43116 whole entry): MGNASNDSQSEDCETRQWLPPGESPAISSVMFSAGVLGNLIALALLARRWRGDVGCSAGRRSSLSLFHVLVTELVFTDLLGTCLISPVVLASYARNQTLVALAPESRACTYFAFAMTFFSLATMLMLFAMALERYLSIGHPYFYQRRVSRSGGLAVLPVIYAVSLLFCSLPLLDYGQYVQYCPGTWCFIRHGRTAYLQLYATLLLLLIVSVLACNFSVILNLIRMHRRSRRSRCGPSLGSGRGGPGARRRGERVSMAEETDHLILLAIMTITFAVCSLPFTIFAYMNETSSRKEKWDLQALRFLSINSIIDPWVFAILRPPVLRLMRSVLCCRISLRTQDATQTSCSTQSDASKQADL

As to `CCC#CC[C@H](C)[C@H](O)/C=C/[C@H]1CCC(=O)N1CCCCCCC(=O)O`, in data set [1], the Activity was less than 50%.

Consider `CCC#CC[C@H](C)[C@H](O)/C=C/[C@H]1CC(F)(F)C(=O)N1CCCCCCC(=O)O`, for which the Papp A→B at 2 h in data set [2] is 0.59 ×10⁻⁶ cm/s. Besides, the apparent permeability from basolateral to apical (Papp B→A) at 2 h in data set [3] came out at 11.8 ×10⁻⁶ cm/s. In addition, the Drug recovery in data set [4] is 100%; in data set [5], 95%.
